# Source: ChEMBL document CHEMBL1125330, “N-substituted pyrazino[2,3-c][1,2,6]thiadiazine 2,2-dioxides. A new class of diuretics” (J Med Chem, 1992)
# Legend:
# Details in all cases: in vivo
# Rattus norvegicus [1] = species: Rattus norvegicus; assay: Mean sodium excretion in rats (Control/Drug treatment value); value 0.52/2.02; type: ADME, organism-based
# Rattus norvegicus [2] = species: Rattus norvegicus; assay: Mean urinary output in rats (Control/Drug treatment value); value 24.0/36.5; type: ADME, organism-based, Urine
# Procedure, shortened: (§1)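 Water-loaded male Sprague-Dawley rats (HC/CFY, 175-200 g), eight per group, deprived of food and water 18 h. Single oral gavage of 20-25 mg/kg (some 10 mg/kg) in 1% CMC/0.1% Tween 80, then distilled water 2.5 mL/100 g bw po. Cumulative urine over 6 h in metabolic cages; mean mL/6 h/kg bw vs vehicle group.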
# Rattus norvegicus [3] = species: Rattus norvegicus; assay: Mean urinary output in rats (Control/Drug treatment; value 23.3/29.9; type: ADME, organism-based, Urine
# Rattus norvegicus [4] = species: Rattus norvegicus; assay: Mean urinary output in rats (Control/Drug treatment value); value 27.7/36.4; type: ADME, organism-based, Urine
# Rattus norvegicus [5] = species: Rattus norvegicus; assay: Mean sodium excretion in rats (Control/Drug treatment value); value 0.5/1.79; type: ADME, organism-based
# Rattus norvegicus [6] = species: Rattus norvegicus; assay: Mean sodium excretion in rats (Control/Drug treatment value); value 0.44/2.68; type: ADME, organism-based
# Rattus norvegicus [7] = species: Rattus norvegicus; assay: Mean urinary output in rats (Control/Drug treatment value); value 26.1/45.7; type: ADME, organism-based, Urine; procedure, shortened: as §1
compound,measurement,setting,value
CCc1nc2c(nc1C)C(N)=NS(=O)(=O)N2C,Na,Rattus norvegicus [1],3.9
same,V,Rattus norvegicus [2],1.5
CCN1c2nc(C(F)(F)F)c(C(F)(F)F)nc2C(N)=NS1(=O)=O,V,Rattus norvegicus [3],1.3
CCN1c2nc(C)c(C)nc2C(N)=NS1(=O)=O,V,Rattus norvegicus [4],1.3
same,Na,Rattus norvegicus [5],3.6 m equiv 6hr-1 kg-1 (body weight)-1
CCCN1c2nc(C)c(C)nc2C(N)=NS1(=O)=O,Na,Rattus norvegicus [6],6.1
same,V,Rattus norvegicus [7],1.8
